From PubChem BioAssay AID504518 (Sanford-Burnham Center for Chemical Genomics, 2011)
The source made the active and inactive calls.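 Rule for the calls: active = mean IC50 at or below 20 µM; inactive = the rest.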

Test system: HEK-293T NF-kB-Luc, TNFa-induced, luciferase luminescence 14 h
Assay: inhibitors of TNFa-driven NF-kB luciferase in HEK-293T – cell-based, luminescence, selectivity assay for B-cell antigen receptor NF-kB inhibitors, SAR follow-up (AID 504518)
In short: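 Material: HEK-293-T NF-kB luciferase reporter cells; quantity: 6000 cells per well; compound: dose series, DMSO at most 1%; timing: 14 h compound exposure, 37 °C; signal: SteadyGlo luminescence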

SMILES: COc1cccc(-c2cc(=O)c3cc(NC(=O)c4ccc(N(C)C)cc4)ccc3[nH]2)c1
- IC50: 15.2 µM

SMILES: CCCCc1ccc(-c2noc(CCC(=O)NC(C)(C)C)n2)cc1
- IC50: 0.66 µM

SMILES: CCNC(=O)CCc1nc(-c2ccccc2)no1
- IC50: > 79 µM (inactive)

SMILES: CNC(=O)CCc1nc(-c2ccc(C(C)(C)C)cc2)no1
- IC50: 66.8 µM (inactive)

SMILES: CCc1ccc(-c2nc(CSCC(=O)NCc3ccco3)c(C)o2)cc1
- IC50: > 79 µM (inactive)

SMILES: O=C(O)CCc1nc(-c2ccccc2)no1
- IC50: > 79 µM (inactive)

SMILES: CCNC(=O)CCc1nc(-c2cccc(OC)c2)no1
- IC50: > 79 µM (inactive)

SMILES: CCOc1ccc(-c2nc(CSCC(=O)NC3CCC3)c(C)o2)cc1
- IC50: 38.7 µM (inactive)

SMILES: CCNC(=O)CCc1nc(-c2ccccc2C)no1
- IC50: > 79 µM (inactive)

SMILES: Cc1ccc(-c2nc(CSCC(=O)NCc3ccco3)c(C)o2)cc1
- IC50: 33.6 µM (inactive)

SMILES: Cc1oc(-c2ccccc2)nc1CSCC(=O)NCc1ccco1
- IC50: > 79 µM (inactive)

SMILES: CCc1ccc(-c2noc(CCC(=O)NC(C)(C)C)n2)cc1
- IC50: 22 µM (inactive)

SMILES: CCc1ccc(-c2noc(CCC(=O)NC)n2)cc1
- IC50: > 79 µM (inactive)

SMILES: CCNC(=O)CCc1nc(-c2cccc(C)c2)no1
- IC50: > 79 µM (inactive)

SMILES: Cc1oc(-c2ccccc2)nc1CSCC(=O)NC1CC1
- IC50: > 79 µM (inactive)

SMILES: CCCCOc1ccc(-c2nc(CSCC(=O)NC3CC3)c(C)o2)cc1
- IC50: 11.1 µM

SMILES: CCNC(=O)CCc1nc(-c2cccc(F)c2)no1
- IC50: > 79 µM (inactive)

SMILES: CCCCc1ccc(-c2noc(CCC(=O)NC3CC3)n2)cc1
- IC50: 0.55 µM

SMILES: CCCCOc1ccc(-c2nc(CSCC(=O)NCc3ccco3)c(C)o2)cc1
- IC50: 13.1 µM

SMILES: CCOc1ccc(-c2nc(CSCC(=O)O)c(C)o2)cc1
- IC50: 0.04 µM

SMILES: CCOc1ccccc1-c1nc(CSCC(=O)NC2CC2)c(C)o1
- IC50: > 79 µM (inactive)

SMILES: CCCOc1ccc(-c2nc(CSCC(=O)O)c(C)o2)cc1
- IC50: 0.03 µM

SMILES: COc1ccc(-c2nc(CSCC(=O)NCc3ccco3)c(C)o2)cc1
- IC50: 35.8 µM (inactive)

SMILES: CCOc1ccc(-c2nc(CSCC(=O)NCC3CC3)c(C)o2)cc1
- IC50: 55.4 µM (inactive)

SMILES: CC(C)(C)c1ccc(-c2noc(CCC(=O)O)n2)cc1
- IC50: 0.29 µM

SMILES: Cc1oc(-c2ccc(C(F)(F)F)cc2)nc1CSCC(=O)NC1CC1
- IC50: 24.4 µM (inactive)

SMILES: CCOC(=O)CC(NC(=O)c1ccc(Br)cc1)c1ccc(F)c([N+](=O)[O-])c1 (stereo not drawn)
- IC50: 73.4 µM (inactive)

SMILES: CCOc1ccc(-c2nc(CSCC(=O)N3CCOCC3)c(C)o2)cc1
- IC50: 64.6 µM (inactive)

SMILES: CCNC(=O)CCc1nc(-c2c(Cl)cccc2Cl)no1
- IC50: > 79 µM (inactive)

SMILES: COc1ccc(C(=O)Nc2ccc3[nH]c(-c4cccc(OC)c4)cc(=O)c3c2)cc1
- IC50: > 79 µM (inactive)

SMILES: CCOc1ccc(-c2nc(CSCC(=O)N(C)C)c(C)o2)cc1
- IC50: 78.5 µM (inactive)

SMILES: CCc1ccc(-c2nc(CSCC(=O)NC3CC3)c(-c3ccccc3)o2)cc1
- IC50: > 79 µM (inactive)

SMILES: COc1cccc(-c2cc(=O)c3cc(NC(=O)c4ccccc4)ccc3[nH]2)c1
- IC50: > 79 µM (inactive)

SMILES: CCCOc1ccc(-c2nc(CSCC(=O)NC3CC3)c(C)o2)cc1
- IC50: 31.5 µM (inactive)

SMILES: Cc1ccc(-c2nc(CSCC(=O)NC3CC3)c(C)o2)cc1
- IC50: 71.1 µM (inactive)

SMILES: CCNC(=O)CCc1nc(-c2ccccc2Cl)no1
- IC50: > 79 µM (inactive)

SMILES: CCOc1ccc(-c2nc(CSCC(N)=O)c(C)o2)cc1
- IC50: > 79 µM (inactive)

SMILES: CCNC(=O)CCc1nc(-c2ccc(OCC)cc2)no1
- IC50: > 79 µM (inactive)

SMILES: COC(=O)CCc1nc(-c2ccc(C(C)(C)C)cc2)no1
- IC50: 0.22 µM

SMILES: C#CCNC(=O)CSCc1nc(-c2ccc(OCC)cc2)oc1C
- IC50: > 79 µM (inactive)

SMILES: CCCCOc1ccc(-c2nc(CSCC(=O)O)c(C)o2)cc1
- IC50: 0.04 µM

SMILES: CC(C)(C)NC(=O)CCc1nc(-c2ccccc2)no1
- IC50: > 79 µM (inactive)

SMILES: Cc1oc(-c2ccc(OC(F)(F)F)cc2)nc1CSCC(=O)O
- IC50: 0.11 µM

SMILES: CCc1ccc(-c2nc(CSCC(=O)NC3CC3)c(C)o2)cc1
- IC50: 42.2 µM (inactive)

SMILES: CCOc1ccccc1-c1nc(CSCC(=O)O)c(C)o1
- IC50: > 79 µM (inactive)

SMILES: CCC(C)NC(=O)CCc1nc(-c2ccccc2)no1 (stereo not drawn)
- IC50: > 79 µM (inactive)

SMILES: CCc1ccc(-c2noc(CCC(=O)NC3CC3)n2)cc1
- IC50: 21.1 µM (inactive)

SMILES: O=C(CCc1nc(-c2ccccc2)no1)NC1CC1
- IC50: > 79 µM (inactive)

SMILES: CCNC(=O)CCc1nc(-c2ccc(C(C)(C)C)cc2)no1
- IC50: 35.8 µM (inactive)

SMILES: CCOc1cccc(-c2nc(CSCC(=O)NC3CC3)c(C)o2)c1
- IC50: > 79 µM (inactive)

SMILES: Cc1oc(-c2ccc(C(F)(F)F)cc2)nc1CSCC(=O)O
- IC50: 0.38 µM

SMILES: CCNC(=O)CCc1nc(-c2ccc(C(C)C)cc2)no1
- IC50: 21.3 µM (inactive)

SMILES: CN(C)C(=O)CCc1nc(-c2ccc(C(C)(C)C)cc2)no1
- IC50: 42.2 µM (inactive)

SMILES: CCOc1ccc(-c2nc(CSCC(=O)NC(C)(C)C)c(C)o2)cc1
- IC50: 37.7 µM (inactive)

SMILES: CNC(=O)CCc1nc(-c2ccccc2)no1
- IC50: > 79 µM (inactive)

SMILES: COc1ccc(-c2nc(CSCC(=O)NC3CC3)c(C)o2)cc1
- IC50: > 79 µM (inactive)

SMILES: CCCCc1ccc(-c2noc(CCC(=O)NC(C)CC)n2)cc1 (stereo not drawn)
- IC50: 0.51 µM

SMILES: CCC(C)NC(=O)CCc1nc(-c2ccc(C(C)C)cc2)no1 (stereo not drawn)
- IC50: 3.48 µM

SMILES: CC(C)Nc1ccc(C(CC(=O)O)NC(=O)c2ccccc2)cc1[N+](=O)[O-] (stereo not drawn)
- IC50: > 79 µM (inactive)

SMILES: CC(C)(C)c1ccc(-c2noc(CCC(N)=O)n2)cc1
- IC50: 0.78 µM

SMILES: CCCOc1ccc(-c2nc(CSCC(=O)NCc3ccco3)c(C)o2)cc1
- IC50: 9.74 µM

SMILES: CCOc1ccc(-c2nc(CSCC(=O)NCc3ccco3)c(C)o2)cc1
- IC50: 21.4 µM (inactive)

SMILES: CNC(=O)CCc1nc(-c2ccc(C(C)C)cc2)no1
- IC50: 56.9 µM (inactive)

SMILES: CCC(C)NC(=O)CCc1nc(-c2ccc(C(C)(C)C)cc2)no1 (stereo not drawn)
- IC50: 3 µM

SMILES: CCOc1ccc(-c2noc(CCC(=O)O)n2)cc1
- IC50: 10.6 µM

SMILES: CCOc1ccc(-c2nc(CSCC(=O)NC3CC3)c(C)o2)cc1
- IC50: > 79 µM (inactive)

SMILES: CCOc1ccc(-c2nc(CSCC(=O)NC3CC3)c(-c3ccccc3)o2)cc1
- IC50: > 79 µM (inactive)

SMILES: CCOc1ccc(-c2nc(CSCC(=O)NC)c(C)o2)cc1
- IC50: > 79 µM (inactive)

SMILES: CC(C)c1ccc(-c2noc(CCC(=O)NC3CC3)n2)cc1
- IC50: 3.11 µM

SMILES: CCc1ccc(-c2noc(CCC(=O)NC(C)CC)n2)cc1 (stereo not drawn)
- IC50: 14.1 µM

SMILES: CCNC(=O)CCc1nc(-c2ccc(CC)cc2)no1
- IC50: 65.3 µM (inactive)

SMILES: CC(C)(C)c1ccc(-c2noc(CCC(=O)NC3CC3)n2)cc1
- IC50: 12 µM

SMILES: Cc1oc(-c2ccc(OC(F)(F)F)cc2)nc1CSCC(=O)NC1CC1
- IC50: 27.9 µM (inactive)

SMILES: CCCCc1ccc(-c2noc(CCC(=O)NC)n2)cc1
- IC50: 1.98 µM

SMILES: CCCCc1ccc(-c2noc(CCC(=O)NCC)n2)cc1
- IC50: 0.77 µM

SMILES: CC(C)c1ccc(-c2noc(CCC(=O)NC(C)(C)C)n2)cc1
- IC50: 5 µM

SMILES: CC(C)(C)c1ccc(-c2noc(CCC(=O)NC3CCC3)n2)cc1
- IC50: 1.18 µM

SMILES: CCN(CC)C(=O)CCc1nc(-c2ccc(C(C)(C)C)cc2)no1
- IC50: 16.8 µM
